The full list was thinned out, with hits kept by preference.
Fibroblast inh = blocks proliferation of human lung fibroblasts; LL 47 human lung fibroblast viability, ATP luminescence; hits give low values; viability, % at 10 µM; hit rate 1.1% among 85,000; AID 719;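 active means viability at or below 50% in the single dose screen; inactive means viability above 50%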;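 further: compound exposure lasted 72 h before the ATP readout; 100% = median luminescence of untreated cell-only wells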
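Test system: LL 47 human lung fibroblasts / Incubation: 72 h compound exposure at 37 °C after overnight plating / Technique: luminescent ATP detection, CellTiter-Glo / Compound dosing: 0.1% DMSO in all compound wells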
H69AR growth 86K = blocks growth of human H69AR lung tumor cells; H69AR lung tumor viability, ATP luminescence, 72 h; hits give low values; viability, % at 10 µM; hit rate 6% among 85,000; AID 598;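 active means viability at or below 40%; inactive means viability above 40%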;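 further: multidrug resistant small cell line overexpressing MRP-1 efflux transporter; 100% = mean luminescence of untreated control wells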
HCT116 bCat-KO = beta-catenin-lacking colon tumor cell growth suppression; HCT116 beta-catenin knockout viability, CellTiter-Glo, 60 h; hits give low values; hit rate 1.5% among 140,000; viability, % at 10 µM;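 active means viability at or under a set limit, the compound median less 4 SD, cut at about 6% in these data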;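 further: 0% = Hyamine 1622 control at 20 µM and 100% = untreated cell control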
HUVEC prolif 384 = blocks proliferation of human endothelial cells; HUVEC proliferation, CellTiter-Glo luminescence, 72 h; hits give low values; viability, % at 10 µM (by protocol); hit rate 1.1% among 86,000;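 active means viability at or below 30%; inactive means viability above 30%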;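 further: 100% = median luminescence of DMSO-only cell control wells on each plate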
PTEN del growth = PTEN-deleted cell growth suppression; HCT116 PTEN-null viability, CellTiter-Glo, 60 h; hits give low values; viability, % at 10 µM; hit rate 1.2% among 140,000;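 active means viability at or below a set limit, 4 SD under the median of all tested compounds, cut at about 3.7% in these data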;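 further: PTEN knockout HCT116 line with beta catenin targeted HCT116 as companion control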
* = called active by the depositor; . = no result shown.

SMILES	Fibroblast inh	H69AR growth 86K	HCT116 bCat-KO	HUVEC prolif 384	PTEN del growth
Cc1cc(NC(=O)CSc2nc(C(C)C)nc3sc4c(c23)CCCC4)no1	18*	5.6*	66	60	71
Cc1ccc(NC(=O)COc2ccc(/C=N/NC(=O)CSCc3ccccc3)cc2)cc1	.	.	83	.	95
CCOC(=O)c1ccc(-n2c(O)c(/C=N/NC(=O)C3COc4ccccc4O3)c3ccccc3c2=O)cc1 (stereo not drawn)	.	.	92	.	97
CCn1c(SCC(=O)Nc2ccc3c(c2)c2ccccc2n3CC)nnc1-c1cnccn1	95	18*	38	97	63
O=C1N/C(=C\c2ccccc2)c2ccccc21	75	24*	43	43	39
CCOc1ccc(NCc2nnc(SCC(=O)Nc3cc(C)on3)n2-c2ccc(OC)cc2)cc1	99	76	42	86	39
N#CCCn1cc(C(=O)Nc2ccccc2Br)c(-c2cc3ccccc3o2)n1	.	.	71	.	48
CCOc1ccc(Br)cc1C1NC(=O)c2c(sc3c2CCN(C)C3)N1 (stereo not drawn)	88	39*	.	78	.
C=CCc1cc(/C=C2/NC(=O)N(CC)C2=O)cc(OCC)c1OCc1ccc(C(=O)O)cc1	.	.	76	.	72
Cc1ccc(CS/C(Nc2ccccc2C)=C(\C#N)C(N)=O)c(C)c1	.	.	74	.	70
O=C1/C(=C/c2ccc([N+](=O)[O-])cc2)C=C(c2ccccc2)N1c1ccc(O)cc1	54	26*	2.2*	9.9*	2.2*
O=C(CN1C(=O)S/C(=C\c2ccc(Cl)cc2)C1=O)NNC(=O)c1ccccc1O	.	.	52	.	95
CC1Cc2ccccc2N1C(=O)C1CCCN(S(=O)(=O)c2cccc3cccnc23)C1 (stereo not drawn)	82	37*	60	80	63
O=C1CN(C(=O)c2ccccn2)c2ccccc2N1	92	92	102	103	99
COc1ccc(NS(=O)(=O)c2ccc(NC(=S)NC(=O)c3ccc(Br)cc3)cc2)nn1	.	.	105	.	100
CCOC(=O)c1c(NC(=O)c2cc(-c3ccc(Cl)s3)nc3ccccc23)sc(C(N)=O)c1C	.	.	3.6*	.	1.2*
CCC(=O)OCCCCCCOc1ccc(C(=O)O)cc1	.	.	82	.	90
O=c1[nH]c2ccccc2c2nc3ccccn3c12	90	35*	72	89	72
O=C(NCc1ccccc1)C(=O)NCC1COc2ccccc2O1 (stereo not drawn)	56	29*	24	54	24
COc1ccccc1N1C(=O)CC(Sc2n[nH]c(-c3cccc(C)c3)n2)C1=O (stereo not drawn)	.	.	100	.	100
COc1ccc2nc3c(cc2c1)c(NC(=O)c1cccs1)nn3CC(C)C	73	35*	14	82	7
O=C(CSc1nc(-c2ccccc2)c(-c2ccccc2)[nH]1)NCCN1C(=O)CSC1=O	55	21*	10	31	12
COc1ccc(-n2c(SCc3nnc(-c4ccccc4)o3)nnc2-c2ccccc2)cc1	82	84	86	66	91
COc1ccc(C(=O)c2ccc(N(C)C)cc2)c2ccccc12	59	27*	12	40	15
CCSc1nnc(NC(=O)[C@@H](NC(=O)c2ccc(C(C)(C)C)cc2)C(C)C)s1	.	.	84	.	73
SMILES	Fibroblast inh	H69AR growth 86K	HCT116 bCat-KO	HUVEC prolif 384	PTEN del growth
O=C(c1ccccc1)c1nn(-c2ccccc2)c(=O)cc1C(F)(F)F	.	.	17	.	14
CN1CC=C2C(C#N)=C(N)C(C#N)(C#N)C(c3ccsc3)C2C1 (stereo not drawn)	95	60	83	94	94
O=C(CCNC(=O)OCc1ccccc1)NC1CCCCCC1	.	.	99	.	101
Cc1cc(NCCCn2ccnc2)n2nc(-c3ccc(F)cc3)cc2n1	88	67	72	92	81
O=C(CCN1CCC(c2ccccc2)C1)c1ccccc1 (stereo not drawn)	.	.	87	.	96
COc1ccccc1-c1nnc(SCC(=O)NC2CCS(=O)(=O)C2)n1CCc1ccccc1 (stereo not drawn)	.	.	87	.	104
Cc1ccccc1OCc1nnc(SCC(=O)Nc2ccc(N3CCOCC3)c(Cl)c2)n1C	84	91	97	104	93
CN(C)CCCN(C(=O)c1cc2ccccc2oc1=O)c1nc2c(F)cccc2s1	.	.	95	.	114
CCN(CC)S(=O)(=O)c1ccc(NC(=O)Nc2cccc(C(F)(F)F)c2)cc1	.	.	1.4*	.	1.8*
Cc1ccc(C(=O)CSc2nnc(-c3cccnc3)n2N)cc1	94	27*	59	78	54
COc1ccc(NC(=O)CSc2nc3ccccc3c(=O)n2CCC(=O)N2CCCCC2)cc1	98	40*	85	79	78
Cc1ccc(C)c(NC2=C(Cl)C(=O)OC2OC(=O)c2ccco2)c1 (stereo not drawn)	91	9.4*	76	79	72
CCCCc1oc2ccccc2c1C(=O)c1cc(I)c(OCCN(CC)CC)c(I)c1	90	2.1*	13	17*	17
Cc1ccc(NC(=O)CCCN2C(=O)/C(=C/C=C/c3ccccc3)SC2=S)cc1	.	.	7	.	2.4*
CCCn1cnc2c(c1=O)c1nc3ccccc3nc1n2Cc1ccccc1OC	.	.	112	.	112
CN1CCN(C2=Cc3ccc(Cl)cc3Sc3ccc(F)cc32)CC1	94	21*	10	3.8*	6
Cc1cc(C(=O)N2CCN(c3ccccc3)CC2)c(C)o1	108	83	99	99	81
CN(C)S(=O)(=O)c1cccc(C(=O)Nc2ccccc2[N+](=O)[O-])c1	.	.	13	.	6
COc1ccc(/C=C2/CCc3ccccc3C2=O)cc1CN1CCOCC1	.	.	21	.	32
COC(=O)C(C)N(C(=O)c1ccc(C(=O)c2ccccc2)cc1)c1c(C)cccc1C (stereo not drawn)	86	95	50	99	45
CCOC(=O)c1c(NC(=O)Cn2c(C)nc3ccccc32)sc2c1CCC2	69	36*	96	83	88
O=C(CSc1nnc(-c2cccnc2)n1-c1ccccc1)Nc1ccc2c(c1)OCO2	87	35*	106	96	96
COc1ccc(CN=C2NC(=O)CC(C(=O)Nc3ccccc3C)S2)cc1 (stereo not drawn)	.	.	91	.	97
Cc1cc(Cl)ccc1NC(=O)NC1CCN(S(=O)(=O)c2ccc(F)cc2)CC1	96	39*	79	94	73
Cc1cccc(C)c1NC1=NC(=S)N(c2ccccc2)C12CCOC(C)(C)C2 (stereo not drawn)	87	34*	30	90	24
Cc1ccc(OP(=O)(Nc2c(C)n(C)n(-c3ccccc3)c2=O)Oc2ccc(C)cc2)cc1	.	.	84	.	96
CCc1cccc(CC)c1NC(=O)COC(=O)c1cccc(-c2ccc(OC(C)=O)cc2)c1	.	.	92	.	90

High-throughput results: PubChem BioAssay, SRMLSC
